Calls of active or inactive are those of the source.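 Rule for the calls: active = viability loss with dose, its half-maximal concentration at most ten times the top valid tested dose; inconclusive = flat viability loss of 30 to 70 percent, or poor fit; inactive = the rest.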
system: not listed separately; assay: BJeH cell viability loss – BJeH cells, dry powder, set 2, counter-screen for Ras selective lethality project, dose response (AID 493051); conditions: BJeH fibroblast viability, Alamar Blue fluorescence, 48 h; at 48 µM (top of the series)
In short: (§1)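 Test system: BJeH cells, BJ human fibroblasts immortalized with hTERT; quantity: 1000 BJeH cells per well; doses: compound as a 2-fold dilution series; times: 48 h 37 °C compound exposure, ~16 h Alamar Blue development; measured by: Alamar Blue fluorescence, excitation 544 nm, emission 590 nm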

Row | SMILES | activity change, negative = viability loss
1 | Cc1ccc(C(=O)N2CCN(C(c3ccccc3)c3ccccc3)CC2)c([N+](=O)[O-])c1 | 19.4% (inactive)
2 | Cc1onc(C(=O)N2CCN(C(c3ccccn3)c3ccccn3)CC2)c1[N+](=O)[O-] | -5.34% (inactive)
3 | Cc1onc(C(=O)N2CCN(C(c3ccccc3)c3ccccc3)CC2)c1N | 5.64% (inactive)
4 | Cc1oc(C)c(C(=O)N2CCN(C(c3ccccc3)c3ccccc3)CC2)c1C | 49.1% (inactive)
5 | Cc1onc(C(=O)N2CCN(C(c3ccccc3)c3ccccc3)CC2)c1C | 46.9% (inactive)
6 | O=C(c1noc2ccccc12)N1CCN(C(c2ccccc2)c2ccccc2)CC1 | 27.9% (inactive)
7 | Cc1onc(C(=O)NCCNC(c2ccccc2)c2ccccc2)c1[N+](=O)[O-] | -6.54% (inactive)
8 | Cc1onc(C(=O)N2CCN(C(c3ccncc3)c3ccncc3)CC2)c1[N+](=O)[O-] | 4.32% (inactive)
9 | CC(C)c1onc(C(=O)N2CCN(C(c3ccccc3)c3ccccc3)CC2)c1[N+](=O)[O-] | 18.4% (inactive)
10 | Cc1onc(C(=O)N2CCN(C(c3ccccc3)c3ccccc3)CC2)c1Br | 22.7% (inactive)
11 | Cc1onc(C(=O)N2CCN(C(c3ccccc3)c3ccccc3)CC2)c1NS(C)(=O)=O | 8.49% (inactive)
12 | CC(=O)Nc1c(C(=O)N2CCN(C(c3ccccc3)c3ccccc3)CC2)noc1C | 15.6% (inactive)
13 | O=[N+]([O-])c1ccc(CN2CCN(C(c3ccccc3)c3ccccc3)CC2)o1 | -9.67% (inactive)

same assay, conditions: BJeH fibroblast viability, Alamar Blue fluorescence, 48 h; at 68 µM (top of the series)

Row | SMILES | activity change, negative = viability loss
14 | Cc1cc(C(=O)N2CCN(Cc3ccccc3)CC2)no1 | 3.96% (inactive)
15 | Cc1onc(C(=O)N2CCOCC2)c1[N+](=O)[O-] | 10.9% (inactive)
16 | Cc1onc(C(=O)N2CCN(Cc3ccccc3)CC2)c1[N+](=O)[O-] | 7.25% (inactive)
17 | CCOC(=O)N1CCN(C(=O)c2noc(C)c2[N+](=O)[O-])CC1 | 7.91% (inactive)
18 | Cc1onc(C(=O)NCc2ccc(F)cc2)c1[N+](=O)[O-] | 13.9% (inactive)
19 | COc1ccccc1N1CCN(C(=O)c2noc(C)c2[N+](=O)[O-])CC1 | 10.7% (inactive)

system: BJeH fibroblast viability, Alamar Blue fluorescence, 48 h; assay: as above; conditions: not given
In short: as §1

Row | SMILES | AC50 [µM]
20 | Cc1onc(C(=O)N2CCN(C(c3ccccc3)c3ccc(Cl)cc3)CC2)c1[N+](=O)[O-] (stereo not given) | 0.958
21 | COc1ccc(C(c2ccc(OC)cc2)N2CCN(C(=O)c3ccc([N+](=O)[O-])o3)CC2)cc1 | 6.29
22 | Cc1onc(C(=O)N2CCN(C(c3ccccc3)c3ccccc3)CC2)c1[N+](=O)[O-] | 7.89
23 | O=C(NCCNC(c1ccccc1)c1ccccc1)c1ccc([N+](=O)[O-])o1 | 3.33
24 | Cc1onc(C(=O)N2CCN(C(c3ccc(Cl)cc3)c3ccc(Cl)cc3)CC2)c1[N+](=O)[O-] | 0.628
25 | O=C(c1ccc([N+](=O)[O-])o1)N1CCN(C(c2ccc(F)cc2)c2ccc(F)cc2)CC1 | 11.8
26 | Cc1onc(C(=O)N2CCN(C(c3ccc(F)cc3)c3ccc(F)cc3)CC2)c1[N+](=O)[O-] | 1.49
27 | O=C(c1ccc([N+](=O)[O-])o1)N1CCCN(C(c2ccccc2)c2ccccc2)CC1 | 63.2
28 | COc1ccc(C(c2ccc(OC)cc2)N2CCN(C(=O)c3noc(C)c3[N+](=O)[O-])CC2)cc1 | 9.36
29 | Cc1onc(C(=O)N2CCCN(C(c3ccccc3)c3ccccc3)CC2)c1[N+](=O)[O-] | 5.13
30 | O=C(c1ccc([N+](=O)[O-])o1)N1CCN(C(c2ccccc2)c2ccccc2)CC1 | 17.7
